# Columns and labels:
# Assay type in all cases: functional
# [1] = tested on: Radical scavenging activity; experiment: Antioxidant activity assessed as DPPH free radical scavenging activity after 20 min by UV-Vis spectrophotometric analysis; parameters: concentration or dose not given beside the values
# Summary of the method: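 DPPH radical scavenging: samples were held at room temperature for 20 min in the dark, and absorbance was read at 517 nm. The control contained DMSO without compound, and methanol was used for baseline correction. Scavenging percentage was calculated from the absorbances.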
# [2] = tested on: Radical scavenging activity; experiment: Antioxidant activity assessed as DPPH free radical scavenging activity at 0.4 ug/mL after 20 min by UV-Vis spectrophotometric analysis
# Summary of the method: (§1)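 DPPH radical scavenging: samples held at room temperature for 20 min in the dark, then absorbance read at 517 nm. Control was DMSO without compound; methanol used for baseline correction. Percent scavenging calculated from absorbance relative to control.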
# [3] = tested on: Radical scavenging activity; experiment: Antioxidant activity assessed as DPPH free radical scavenging activity at 1 ug/mL after 20 min by UV-Vis spectrophotometric analysis; summary of the method: as §1
# [4] = tested on: Radical scavenging activity; experiment: Antioxidant activity assessed as DPPH free radical scavenging activity at 0.2 ug/mL after 20 min by UV-Vis spectrophotometric analysis; summary of the method: as §1
# [5] = tested on: Radical scavenging activity; experiment: Antioxidant activity assessed as DPPH free radical scavenging activity at 0.1 ug/mL after 20 min by UV-Vis spectrophotometric analysis; summary of the method: as §1
# [6] = tested on: Radical scavenging activity; experiment: Antioxidant activity assessed as DPPH free radical scavenging activity at 2 ug/mL after 20 min by UV-Vis spectrophotometric analysis; summary of the method: as §1
# [7] = tested on: Radical scavenging activity; experiment: Antioxidant activity assessed as DPPH free radical scavenging activity at 0.6 ug/mL after 20 min by UV-Vis spectrophotometric analysis; summary of the method: as §1
# [8] = tested on: Radical scavenging activity; experiment: Antioxidant activity assessed as DPPH free radical scavenging activity at 4 ug/mL after 20 min by UV-Vis spectrophotometric analysis; summary of the method: as §1
# [9] = tested on: Radical scavenging activity; experiment: Antioxidant activity assessed as DPPH free radical scavenging activity at 0.8 ug/mL after 20 min by UV-Vis spectrophotometric analysis; summary of the method: as §1
# [10] = tested on: Radical scavenging activity; experiment: Antioxidant activity assessed as DPPH free radical scavenging activity at 3 ug/mL after 20 min by UV-Vis spectrophotometric analysis; summary of the method: as §1
# Rhizoctonia solani = experiment: Antifungal activity against Rhizoctonia solani ITCC 5563 by food poisoning method
# Summary of the method: (§2)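 Poisoned food technique on PDA at several concentrations. A 5 mm mycelial plug from the growing edge of a 2-week-old colony was placed inoculum-side down at the plate centre. Plates incubated at 27 °C until control growth was nearly complete. Colony diameter measured, percent inhibition calculated against control, LC50 derived. Four replicates per treatment.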
# Staphylococcus aureus [11] = experiment: Antibacterial activity against Staphylococcus aureus MTCC 3160 assessed as growth inhibition at 100 ug/disk after 24 hr by disk diffusion method; conditions: MTCC 3160, 24 h, read-out: DIZ
# Summary of the method: (§3)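 Disk diffusion on nutrient agar. Strains kept on NA slants at 37 °C and subcultured in nutrient broth before testing. A log-phase culture was spread on solidified medium, and sterile disks were loaded with compound from DMSO stock. DMSO served as control, with commercial antibiotics for reference. Plates ran 24 h at 37 °C, and inhibition zones (mm) were read in quadruplicate.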
# Klebsiella pneumoniae [12] = experiment: Antibacterial activity against Klebsiella pneumoniae MTCC 7028 assessed as growth inhibition at 100 ug/disk after 24 hr by disk diffusion method; conditions: MTCC 7028, 24 h, read-out: DIZ; summary of the method: as §3
# Pseudomonas aeruginosa [13] = experiment: Antibacterial activity against Pseudomonas aeruginosa MTCC 2581 assessed as growth inhibition at 100 ug/disk after 24 hr by disk diffusion method; conditions: MTCC 2581, 24 h, read-out: DIZ; summary of the method: as §3
# Dickeya chrysanthemi [14] = experiment: Antibacterial activity against Erwinia chrysanthemi ITCC B-40 assessed as as growth inhibition after 24 hr by broth dilution method; conditions: ITCC B-40, 24 h
# Summary of the method: (§4)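 Broth dilution, with streptomycin as the standard. MIC was taken as the lowest concentration giving more than 90% bacterial inhibition.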
# Bacillus pumilus [15] = experiment: Antibacterial activity against Bacillus pumilus MTCC 2466 assessed as growth inhibition at 100 ug/disk after 24 hr by disk diffusion method; conditions: MTCC 2466, 24 h, read-out: DIZ; summary of the method: as §3
# Bacillus thuringiensis [16] = experiment: Antibacterial activity against Bacillus thuringiensis MTCC 6941 assessed as growth inhibition at 100 ug/disk after 24 hr by disk diffusion method; conditions: MTCC 6941, 24 h, read-out: DIZ; summary of the method: as §3
# Athelia rolfsii = experiment: Antifungal activity against Athelia rolfsii ITCC 6181 by food poisoning method; conditions: Agroathelia rolfsii; summary of the method: as §2
# Xanthomonas oryzae [17] = experiment: Antibacterial activity against Xanthomonas oryzae ITCC B-47 assessed as as growth inhibition at 100 ug/disk after 24 hr by disk diffusion method; conditions: ITCC B-47, 24 h, read-out: DIZ
# Dickeya chrysanthemi [18] = experiment: Antibacterial activity against Erwinia chrysanthemi ITCC B-40 assessed as as growth inhibition at 100 ug/disk after 24 hr by disk diffusion method; conditions: ITCC B-40, 24 h, read-out: DIZ; summary of the method: as §3
# Bacillus thuringiensis [19] = experiment: Antibacterial activity against Bacillus thuringiensis MTCC 6941 assessed as growth inhibition at 25 ug/disk after 24 hr by disk diffusion method; conditions: MTCC 6941, 24 h, read-out: DIZ
# Xanthomonas oryzae [20] = experiment: Antibacterial activity against Xanthomonas oryzae ITCC B-47 assessed as as growth inhibition at 25 ug/disk after 24 hr by disk diffusion method; conditions: ITCC B-47, 24 h, read-out: DIZ
# Klebsiella pneumoniae [21] = experiment: Antibacterial activity against Klebsiella pneumoniae MTCC 7028 assessed as growth inhibition at 25 ug/disk after 24 hr by disk diffusion method; conditions: MTCC 7028, 24 h, read-out: DIZ
# Bacillus pumilus [22] = experiment: Antibacterial activity against Bacillus pumilus MTCC 2466 assessed as growth inhibition at 25 ug/disk after 24 hr by disk diffusion method; conditions: MTCC 2466, 24 h, read-out: DIZ
# Staphylococcus aureus [23] = experiment: Antibacterial activity against Staphylococcus aureus MTCC 3160 assessed as growth inhibition at 25 ug/disk after 24 hr by disk diffusion method; conditions: MTCC 3160, 24 h, read-out: DIZ
# Dickeya chrysanthemi [24] = experiment: Antibacterial activity against Erwinia chrysanthemi ITCC B-40 assessed as as growth inhibition at 25 ug/disk after 24 hr by disk diffusion method; conditions: ITCC B-40, 24 h, read-out: DIZ
# Pseudomonas aeruginosa [25] = experiment: Antibacterial activity against Pseudomonas aeruginosa MTCC 2581 assessed as growth inhibition at 25 ug/disk after 24 hr by disk diffusion method; conditions: MTCC 2581, 24 h, read-out: DIZ
# Klebsiella pneumoniae [26] = experiment: Antibacterial activity against Klebsiella pneumoniae MTCC 7028 assessed as growth inhibition after 24 hr by broth dilution method; conditions: MTCC 7028, 24 h; summary of the method: as §4
structure (smiles),measurement,setting,value
O=C(O)c1cc(O)c(O)c(O)c1 [GALLIC ACID],Activity,[1],21.4%
same,IC50,[1],1.28 µg/mL
same,Activity,[2],21.4%
same,Activity,[3],41%
same,Activity,[4],15.8%
same,Activity,[5],13.9%
same,Activity,[6],73.6%
same,Activity,[7],28%
same,Activity,[8],89.9%
same,Activity,[9],34.4%
same,Activity,[10],88.9%
CCOC(=O)C1C(=O)C=C(c2ccc(Cl)cc2)CC1c1ccc(OC)cc1 (stereo not given),Activity,[1],4.74%
same,LC50,Rhizoctonia solani,58 µg/mL
same,zone of inhibition at 100 µg/disc,Staphylococcus aureus [11],0 mm
same,zone of inhibition at 100 µg/disc,Klebsiella pneumoniae [12],0 mm
same,zone of inhibition at 100 µg/disc,Pseudomonas aeruginosa [13],0 mm
same,MIC,Dickeya chrysanthemi [14],73.6 µg/mL
same,zone of inhibition at 100 µg/disc,Bacillus pumilus [15],0 mm
same,zone of inhibition at 100 µg/disc,Bacillus thuringiensis [16],0 mm
same,LC50,Athelia rolfsii,372 µg/mL
same,zone of inhibition at 100 µg/disc,Xanthomonas oryzae [17],0 mm
same,zone of inhibition at 100 µg/disc,Dickeya chrysanthemi [18],15 mm
CC1(C)S[C@@H]2[C@H](NC(=O)[C@H](N)c3ccccc3)C(=O)N2[C@H]1C(=O)O [AMPICILLIN],zone of inhibition at 25 µg/disc,Bacillus thuringiensis [19],0 mm
same,zone of inhibition at 25 µg/disc,Xanthomonas oryzae [20],5 mm
same,zone of inhibition at 25 µg/disc,Klebsiella pneumoniae [21],10 mm
same,zone of inhibition at 25 µg/disc,Bacillus pumilus [22],20 mm
same,zone of inhibition at 25 µg/disc,Staphylococcus aureus [23],10 mm
same,zone of inhibition at 25 µg/disc,Dickeya chrysanthemi [24],20 mm
same,zone of inhibition at 25 µg/disc,Pseudomonas aeruginosa [25],10 mm
NC[C@H]1O[C@H](O[C@H]2[C@H](O)[C@@H](O[C@H]3O[C@H](CO)[C@@H](O)[C@H](N)[C@H]3O)[C@H](N)C[C@@H]2N)[C@H](O)[C@@H](O)[C@@H]1O [KANAMYCIN],zone of inhibition at 25 µg/disc,Bacillus thuringiensis [19],15 mm
same,zone of inhibition at 25 µg/disc,Xanthomonas oryzae [20],0 mm
same,zone of inhibition at 25 µg/disc,Klebsiella pneumoniae [21],15 mm
same,zone of inhibition at 25 µg/disc,Bacillus pumilus [22],0 mm
same,zone of inhibition at 25 µg/disc,Staphylococcus aureus [23],10 mm
same,zone of inhibition at 25 µg/disc,Dickeya chrysanthemi [24],0 mm
same,zone of inhibition at 25 µg/disc,Pseudomonas aeruginosa [25],0 mm
CN[C@@H]1[C@H](O[C@H]2[C@H](O[C@H]3[C@H](O)[C@@H](O)[C@H](N=C(N)N)[C@@H](O)[C@@H]3N=C(N)N)O[C@@H](C)[C@]2(O)C=O)O[C@@H](CO)[C@H](O)[C@H]1O [STREPTOMYCIN],zone of inhibition at 25 µg/disc,Bacillus thuringiensis [19],20 mm
same,zone of inhibition at 25 µg/disc,Xanthomonas oryzae [20],20 mm
same,MIC,Dickeya chrysanthemi [14],4.6 µg/mL
same,zone of inhibition at 25 µg/disc,Klebsiella pneumoniae [21],20 mm
same,zone of inhibition at 25 µg/disc,Bacillus pumilus [22],15 mm
same,zone of inhibition at 25 µg/disc,Staphylococcus aureus [23],20 mm
same,MIC,Klebsiella pneumoniae [26],3.1 µg/mL
same,zone of inhibition at 25 µg/disc,Dickeya chrysanthemi [24],20 mm
same,zone of inhibition at 25 µg/disc,Pseudomonas aeruginosa [25],20 mm

# From ChEMBL document CHEMBL3045565, “Microwave synthesis, characterization and bio-efficacy evaluation of novel chalcone based 6-carbethoxy-2-cyclohexen-1-one and 2H-indazol-3-ol derivatives” (Eur J Med Chem, 2013)
